Shown are actives, neighbours in structure and some others; about 2.8% of the full set was active somewhere.
NPY-Y1 antag = antagonists of human neuropeptide Y receptor Y1 | 200,000 compounds, 1% hits | inhibition, % at 3.6 µM | HEK293-CNG Y1 cells, membrane potential fluorescence; NPY at EC95, then isoproterenol | P25929 | AID 1040;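 active = inhibition above the campaign mean inhibition of all tested compounds plus 3 SD, cut at about 20% in these data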;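 also: 0% = DMSO wells given NPY plus isoproterenol and 100% = isoproterenol alone without NPY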
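Test system – HEK293 Y1/CNG channel cell line · Also added – NPY agonist 25 nM, then isoproterenol 1 µM plus Ro 20-1724 25 µM · Compound dosing – one concentration, 3.6 µM, in 0.4% DMSO · Schedule – compound incubation 1 h at room temperature, readout 45 min post-stimulation · Technique – fluorescence, membrane potential probe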
NPY1 pot ag = human NPY-Y1 potentiation or agonism, primary screen; AID 1304; activation, % at 3.6 µM; NPY-Y1 expressing cells, potentiator/agonist activation; P25929; 220,000 compounds, 0.37% hits; in the data active = activation above about 33%, passing the limit was not always enough;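 also: cells stimulated with NPY at EC10 then isoproterenol at EC100; 0% = low agonist plus stimulus and 100% = saturating agonist plus stimulus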
NPY Y2 blocker = blocks the human neuropeptide Y Y2 receptor; NPY-Y2 expressing cells, antagonist mode; AID 793; inhibition, % at 2.7 µM; 140,000 compounds, 0.99% hits; in the data active = inhibition above about 17%;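 also: 0% = vehicle with agonist challenge and 100% = reference antagonist with challenge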
Target sequence (P49146 whole entry, looked up): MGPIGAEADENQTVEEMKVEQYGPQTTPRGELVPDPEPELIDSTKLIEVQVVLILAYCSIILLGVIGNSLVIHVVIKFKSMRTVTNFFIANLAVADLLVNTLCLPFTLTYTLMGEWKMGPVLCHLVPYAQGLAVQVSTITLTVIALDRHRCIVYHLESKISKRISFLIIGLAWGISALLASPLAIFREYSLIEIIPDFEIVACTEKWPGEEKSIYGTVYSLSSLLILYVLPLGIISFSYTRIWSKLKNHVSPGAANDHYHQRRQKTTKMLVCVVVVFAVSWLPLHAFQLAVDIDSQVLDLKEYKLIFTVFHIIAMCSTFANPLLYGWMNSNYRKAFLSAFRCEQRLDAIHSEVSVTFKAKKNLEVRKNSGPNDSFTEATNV
NPY-Y2 PAM-ag = human NPY-Y2 potentiation or agonism, primary screen | P49146 | AID 1359 | 220,000 compounds, 0.45% hits | cells expressing NPY-Y2, potentiator/agonist read-out | activation, % at 3.6 µM; in the data active = activation above about 27%;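 also: cells stimulated with NPY near EC25 plus isoproterenol at EC100; 0% = vehicle plus submaximal agonist and 100% = vehicle plus saturating agonist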
EP2 modulator = modulators of human EP2 prostaglandin E2 receptor. P43116. EP2-expressing cells, cAMP HTRF FRET, PGE2 co-stimulation. induction, % at 25 µM. 260,000 compounds, 0.83% hits. AID 940;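 active = compounds whose cAMP rise, as percent of the full-agonist control response, exceeds 60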;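 also: rat C6 glioma line stably carrying human EP2 under a CMV promoter; the protocol text gives 20 µM as final concentration; 100% = response of wells given 1 µM PGE2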
EP2 antag = inhibitors of human EP2 prostaglandin E2 receptor; P43116; C6 glioma cells expressing human EP2, cAMP TR-FRET; cells stimulated with saturating PGE2; inhibition, % at 25 µM; 260,000 compounds, 0.52% hits; AID 1422;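 active = percent inhibition above 40 after rounding to a whole number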;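 also: rat C6 glioma host cells with rolipram phosphodiesterase inhibitor present; the protocol text gives 20 µM as final concentration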
Starred values were filed as active, the others as inactive; nt = no result shown; ! = a repeat was not active.

SMILES | NPY-Y1 antag | NPY1 pot ag | NPY Y2 blocker | NPY-Y2 PAM-ag | EP2 modulator | EP2 antag
COc1ccc(NS(=O)(=O)c2cc(OC)ccc2NC(=O)c2cc(C)oc2C)cc1 | 20* | 25 | 5 | 24 | -25 | 11
Clc1ccccc1-c1ncnc2ccc(Br)cc12 | 12 | -3 | nt | -9 | 64*! | 17
Nc1nc(N)c2cc(Sc3ccc4ccccc4c3)ccc2n1 | nt | 11 | nt | 7 | -44 | 53*
c1ccc2sc(SCSc3nc4ccccc4s3)nc2c1 | nt | -15 | nt | -25 | -11 | 6
C/C(CCc1oc2c(Br)cc(Br)cc2c1-c1ccc(C)o1)=N\O | 4 | 1 | 2 | 0 | 52 | 26
COc1ccc2c(c1)CN([C@H](C)[C@@H]1CC[C@@H]3[C@H]4CC[C@H]5C[C@@H](O)CC[C@]5(C)[C@@H]4CC[C@]31C)CO2 | nt | nt | nt | nt | -25 | 61*
CCOc1ccc(Nc2nc(Cc3nnc(SCc4ccc(C)cc4)o3)cs2)cc1 | nt | nt | nt | nt | -6 | 7
CC(C)c1ccc(NC(=S)NN2CCOCC2)cc1 | 1 | 88* | 1 | 89* | -3 | 8
COCCn1c(=O)c2ccccc2c2ccccc2c1=O | 0 | -9 | nt | -16 | 3 | 4
COC(=O)c1ccc(CSc2nc3c(cnn3-c3ccc(C)c(C)c3)c(=O)[nH]2)o1 | -1 | -28 | 3 | 7 | 65* | 10
CCN1CCN(C(=O)Nc2cccc(C(F)(F)F)c2)CC1 | 2 | -16 | -1 | 3 | 34 | 3
S=C(NCCc1ccccc1)N/N=C/c1ccc(Cl)cc1 | nt | -44 | nt | -35 | -51 | 7
Cc1cccc(Oc2nc(-c3ccccn3)nc3ccccc23)c1 | nt | -59 | nt | -24 | 47 | 13
COc1ccc(CN(Cc2cn[nH]c2C(C)(C)C)CC2CCCO2)cc1OC (centres undefined) | nt | nt | nt | nt | 31 | 6
Cc1nc2c3ccccc3nc(SCC(=O)N3CC(C)CC(C)C3)n2n1 (centres undefined) | 2 | 6 | 4 | -2 | 7 | nt
CCn1c(SCC(=O)N2CCCC(C)C2)nnc1-c1ccco1 (centres undefined) | nt | nt | nt | nt | 71* | 8
Cc1ccccc1NC(=O)NC1(C(=O)N2CCc3ccccc32)CCCCC1 | nt | nt | nt | nt | -18 | 10
C=CCN1CCN(C(c2ccccc2)c2nnnn2C2CCCC2)CC1 (centres undefined) | nt | nt | nt | nt | 15 | 7
C[C@H](CCC(=O)NN)[C@@H]1CC[C@@H]2[C@H]3CC[C@H]4C[C@@H](O)CC[C@]4(C)[C@@H]3CC[C@]21C | nt | nt | nt | nt | 21 | 49*
Cn1cccc1/C=C1\Cc2ccccc2C1=O | -2 | -15 | nt | 4 | -46 | 6
CCc1ccc2c(c1)N(C[C@H](C)CN(C)C)c1ccccc1S2 | nt | nt | nt | nt | -13 | 44*
C=CCn1c(SCC(=O)c2cccs2)nc2sc(C)c(C)c2c1=O | 10 | -41 | 4 | -20 | -93 | 6
O=C(O)CSC1=NC(=Nc2ccc(Cl)cc2)C2(CCCCC2)N1c1cccc(C(=O)O)c1 | -2 | 1 | 1 | 6 | 27 | 9
O=C(Nc1nc2ccccc2o1)Nc1ccccc1Cl | nt | nt | nt | nt | -43 | 41*
CCOC(=O)C1(P(=O)(c2ccc(Cl)cc2)c2ccc(Cl)cc2)CCC1 | 28* | -18 | 27* | -45 | 41 | 11
SMILES | NPY-Y1 antag | NPY1 pot ag | NPY Y2 blocker | NPY-Y2 PAM-ag | EP2 modulator | EP2 antag
COc1ccc(/C=C/C(=O)NC(=S)Nc2ccc(S(=O)(=O)Nc3cc(OC)ncn3)cc2)cc1 | -1 | -9 | nt | -12 | -77 | 64*
CCOC(=O)c1cc2occc2n1Cc1c(F)cccc1Cl | 3 | -29 | 7 | 11 | 44 | 19
Cc1ccc(C(=O)O/N=C2\CCSc3ccc(C)cc32)cc1 | 23* | -9 | 21* | -12 | 27 | 5
Nc1sc2c(c1C(=O)c1ccc(Cl)cc1)CCC2 | nt | nt | nt | nt | 83* | 15
COCc1cc(C)nc2sc3c(=O)n(Cc4ccco4)nnc3c12 | 0 | 12 | 2 | 8 | 22 | 10
Cn1c2c(c(=O)n(C)c1=O)CN(CCCN1CCOCC1)CN2 | 2 | -6 | 2 | 7 | -4 | 6
C=CCN(CC=C)Cc1c(O)ccc2c1oc(=O)c1ccccc12 | 16 | -13 | 4 | -14 | nt | 41*
COc1ccc(C(=S)N2CCN(c3ccccc3Cl)CC2)cc1OC | nt | -14 | nt | -12 | -27 | 9

Screening data (PubChem)
